Platelet DG rel: modulates dense granule release in human platelets. inhibition, %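 (compounds screened at 7.5 µM in platelet-rich plasma)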. human platelet-rich plasma, SFLLRN dense granule ATP release, luminescence. actives 0.22% (n = 300,000);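 active = mean replicate score, as percent of positive control, at or above 50; inconclusive = mean below 50 but at least one replicate at or above 50; inactive = mean and every replicate below 50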
SENP8 block-1: inhibitors of human SENP8 protease. Q96LD8. purified SENP8, Z-RLRGG-aminoluciferin cleavage, luminescence. inhibition, % at 10 µM. actives 1.2% (n = 330,000); in the data active = inhibition above about 50%
Target sequence (Q96LD8 whole entry, looked up): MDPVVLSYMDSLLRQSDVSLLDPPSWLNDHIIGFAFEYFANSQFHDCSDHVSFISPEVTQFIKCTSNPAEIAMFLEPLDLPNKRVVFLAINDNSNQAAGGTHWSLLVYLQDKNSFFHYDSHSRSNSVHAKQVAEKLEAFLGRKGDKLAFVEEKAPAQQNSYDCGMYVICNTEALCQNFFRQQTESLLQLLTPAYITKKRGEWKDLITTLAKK
SENP7 inh: inhibitors of human SENP7 protease. Q9BQF6. recombinant SENP7, Z-RLRGG-aminoluciferin luminescence, 40 min. inhibition, % at 5 µM. actives 1.5% (n = 330,000);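 active = inhibition above about 50% at the single test dose, limit read from the data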;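 note: plate controls were DMSO with enzyme for no effect and no enzyme buffer wells for full effect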
SENP1 inh: blocks the human SENP1 SUMO protease catalytic domain; Q9P0U3; recombinant SENP1 catalytic domain, CyPet-SUMO1-YPet FRET cleavage; inhibition, % at 10 µM; actives 0.21% (n = 360,000); AID 624204;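 active = inhibition at least 30% at 10 µM, raw YFP signal under a set limit, fluorescence ratio 0.5 to 1.5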;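 note: 0% = enzyme with DMSO and 100% = no enzyme wells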
Target sequence (Q9P0U3 419-644 limits assumed): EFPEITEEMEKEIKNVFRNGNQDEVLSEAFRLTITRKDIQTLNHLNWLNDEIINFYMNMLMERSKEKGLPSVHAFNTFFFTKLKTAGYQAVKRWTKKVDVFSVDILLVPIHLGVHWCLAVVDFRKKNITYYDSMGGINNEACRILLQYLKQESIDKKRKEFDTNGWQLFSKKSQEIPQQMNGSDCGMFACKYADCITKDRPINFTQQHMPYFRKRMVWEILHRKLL
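Test system: human SENP1 catalytic domain; medium: Tris pH 8 buffer plus EDTA, NaCl, BME, BSA, NP40, catalase; incubation: 50 min reaction at room temperature; technique: FRET, CFP and YFP emission; controls: no-enzyme low control and enzyme-plus-DMSO high control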
SENP8 block-2: SENP8 (human) protease inhibition; recombinant SENP8, Nedd8 substrate fluorescence; inhibition, % at 20 µM; actives 0.64% (n = 360,000); AID 602440; in the data active = inhibition mostly above about 40%, no sharp cut-off; inactive = mostly below about 27%
SENP6 block: blocks the human protease SENP6. actives 1.8% (n = 330,000). Q9GZR1. inhibition, % at 10 µM. Recombinant SENP6 catalytic domain, aminoluciferin luminescence;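 active = inhibition above about 50% at the single tested dose, limit read from the data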;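 note: plate controls were DMSO wells with enzyme for no effect and DMSO wells lacking enzyme for full effect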
SENP8 conf: human SENP8 inhibition, confirmed; shares compounds with SENP7 inh; Recombinant SENP8, Z-RLRGG-aminoluciferin luminescence, 60 min; inhibition, % at 12.5 µM; actives 40% (n = 6,200); AID 488912;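 active = mean inhibition across replicates above about 50%, limit read from the data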
SENP6 conf: confirmation of human SENP6 protease inhibitors; AID 488915; actives 58% (n = 6,200); inhibition, % at 12.5 µM; recombinant SENP6, Z-RLRGG-aminoluciferin luminescence; shares compounds with SENP7 inh
SENP7 conf: confirmation of human SENP7 protease inhibitors; actives 69% (n = 6,200); AID 488917; shares compounds with SENP7 inh; recombinant SENP7, Z-RLRGG-aminoluciferin luminescence, 40 min; inhibition, % at 12.5 µM
Casp3 SENP sel: caspase-3 inhibition (SENP selectivity assay); shares compounds with SENP7 inh; purified caspase-3, Z-DEVD-aminoluciferin luminescence, 60 min; inhibition, % at 12.5 µM; actives 60% (n = 6,200); AID 488918;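 active = mean inhibition above about 50%, limit read from the data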;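 note: plate controls were enzyme with DMSO for no effect and wells without caspase-3 for full effect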
Target sequence (P42574 28-227 limits assumed): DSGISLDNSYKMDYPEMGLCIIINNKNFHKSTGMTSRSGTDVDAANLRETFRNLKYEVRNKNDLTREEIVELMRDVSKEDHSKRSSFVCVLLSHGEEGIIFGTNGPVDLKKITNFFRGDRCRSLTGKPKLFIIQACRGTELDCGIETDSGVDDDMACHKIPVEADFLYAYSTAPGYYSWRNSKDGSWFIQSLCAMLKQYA
Luc interf: interferes with luciferase luminescence in SENP counter-screen; shares compounds with SENP7 inh; Pre-incubated SENP8/Z-RLRGG-aminoluciferin, luciferase luminescence interference; inhibition, % at 12.5 µM; actives 39% (n = 6,200); AID 488919;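 active = mean inhibition above about 50% when retested at one dose, limit read from the data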;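 note: plate controls were DMSO wells with completed reaction for no effect and substrate without enzyme for full effect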
Numbers without * were called inactive; i = inactive; ? = inconclusive; nt = no result shown. The list is not random: actives were taken first. Their share in the collection is about 2.6%.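 Rule for the calls, unless noted: active = mean inhibition above about 50% in the one-dose retest (limit read from the data); inactive = the rest.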

SMILES | Platelet DG rel | SENP8 block-1 | SENP7 inh | SENP1 inh | SENP8 block-2 | SENP6 block | SENP8 conf | SENP6 conf | SENP7 conf | Casp3 SENP sel | Luc interf
CC(=O)N[C@@H]1C=C[C@@H](CC(=O)NCc2ccc(Cl)cc2)O[C@@H]1CO | nt | nt | nt | -1 | 24 | nt | nt | nt | nt | nt | nt
CCN1C(=O)[C@H]2[C@@H](c3ccc(C)cc3)N[C@]3(CCCN(Cc4ccc(F)cc4)C3=O)[C@H]2C1=O | nt | nt | nt | -2 | 14 | nt | nt | nt | nt | nt | nt
COc1cccc(Nc2ncnc3sc(C)cc23)c1 | -15 | -9 | -22 | -1 | -26 | -1 | nt | nt | nt | nt | nt
O=c1c(-c2ccccc2)c[nH]n1-c1cccc([N+](=O)[O-])c1 | 5 | 76* | 68* | 1 | 8 | 79* | 73* | 72* | 94* | 90* | 74*
O=C(Nc1ccc(N2CCCCC2)cc1)c1cc([N+](=O)[O-])cc([N+](=O)[O-])c1 | 2 | -2 | 3 | 1 | 14 | 5 | nt | nt | nt | nt | nt
O=C(Oc1ccc(OC(=O)N2CCOCC2)cc1)c1ccccc1 | -3 | 26 | 56* | 3 | 22 | 38 | -20 | 19 | 72* | 47 | -2
COc1cccc(C(=O)Nc2ccc3c(c2)C(=O)NC3=O)c1 | 22 | 51* | 55* | -3 | -355 | 58* | -27 | 34 | 29 | 31 | -4
Cc1ccc(OCCOC(=O)c2sc(=S)n(C)c2C)cc1 | -2 | -3 | 9 | 0 | 11 | -3 | nt | nt | nt | nt | nt
O=c1c2sc(-c3ccccc3)cc2nc2n1CCC2 | 21 | 81* | 91* | 1 | 10 | 93* | 89* | 89* | 99* | 95* | 90*
c1ccc(OCc2nc3ccccc3[nH]2)cc1 | 0 | 31 | 54* | 0 | 9 | 61* | 50 | 51* | 85* | 82* | 68*
CCCC(=O)NC1=C(Cl)C(=O)c2ccccc2C1=O | nt | nt | nt | 1 | 35 | nt | nt | nt | nt | nt | nt
CCC(C)c1ccc(NC(=O)c2ccco2)cc1 (stereo not drawn) | 1 | 70* | 74* | 1 | 8 | 85* | 79* | 78* | 94* | 71* | 67*
CN(C)c1ccc(N=Cc2nc(-c3ccccc3)oc2OC(=O)c2cccc(Br)c2)cc1 | -2 | 49 | 47 | -27 | 8 | 78* | -23 | 10 | 16 | 36 | 27
COc1ccc2cc(-c3cccnc3)ncc2c1 | nt | 40 | 58* | -5 | -154 | 53* | 38 | 38 | 81* | 73* | 62*
N#C/C(=C(/O)c1cc2ccccc2o1)c1nc2ccccc2s1 | 1 | 95* | 70* | -55 | -18 | -7 | -2 | 32 | 28 | 18 | 61*
CCOC(=O)c1c(C)oc2c1c(C=NCCC(=O)O)c(O)c1ccccc12 | -2 | 66* | 26 | -32 | 32 | 77* | -18 | 44 | 20 | -3 | 2
Fc1ccc(-c2cn3cc(C(F)(F)F)cc(Cl)c3n2)cc1 | 1 | 34 | 82* | -2 | -150 | 75* | 59* | 77* | 86* | 58* | 46
N/C(=N\OC(=O)c1cccs1)c1ccc(Cl)cc1 | -8 | 51* | 68* | 2 | 18 | 61* | 5 | 6 | 11 | 7 | 11
CC(C)(C)CN1CCN(Cc2nc(-c3ccc(F)cc3)cs2)CC1CCO (stereo not drawn) | -3 | 6 | -2 | -4 | 17 | 2 | nt | nt | nt | nt | nt
Cn1ccc(C(=O)NC(=S)Nc2ccc([N+](=O)[O-])cc2O)n1 | nt | 56* | 54* | 1 | 17 | 72* | 74* | 72* | 93* | 75* | 78*
Oc1sc(C=Nc2ccccc2)c2ccccc12 | -1 | 62* | 60* | -18 | -252 | 28 | 81* | 83* | 96* | 53* | 82*
Cc1cccc(C(=O)n2c(=S)nc3ccccn32)c1 | 24 | 46 | 90* | 0 | 3 | 91* | 77* | 82* | 92* | 69* | 56*
CCn1nnnc1NCc1ccc(OCc2c(F)cccc2Cl)c(OC)c1 | -2 | -5 | -9 | 0 | 17 | 11 | nt | nt | nt | nt | nt
O=C(Nc1ccnc(=O)[nH]1)c1sc2ccccc2c1Cl | -1 | 52* | 54* | -3 | -78 | 74* | 2 | -2 | 7 | 11 | 4
CCN(CC)C(=O)c1cccc(-c2csc(C(C)(NC(C)=O)c3ccccc3)n2)c1 (stereo not drawn) | nt | nt | nt | -2 | 13 | nt | nt | nt | nt | nt | nt
SMILES | Platelet DG rel | SENP8 block-1 | SENP7 inh | SENP1 inh | SENP8 block-2 | SENP6 block | SENP8 conf | SENP6 conf | SENP7 conf | Casp3 SENP sel | Luc interf
c1cncc(-c2nc(-c3ccc4c(c3)OCCO4)cs2)c1 | 4 | 80* | 83* | 1 | -97 | 79* | 3 | 81* | 97* | 72* | 80*
COC(=O)Nc1nnc(-c2ccccc2Cl)s1 | 0 | 50 | 72* | -2 | -139 | 76* | 57* | 56* | 83* | 50 | 23
COc1cc(C(=O)Nc2ccc3nc4n(c(=O)c3c2)CCCC4)ccc1Br | 5 | 6 | 2 | -1 | 14 | 14 | nt | nt | nt | nt | nt
c1ccc(-c2ccc(-n3ccnc3)cc2)cc1 | 3 | 36 | 6 | 2 | -7 | 53* | 40 | 33 | 72* | 56* | 63*
CC1(C)CC(=O)C(N=Nc2cc(Cl)c(Cl)c(Cl)c2)=C(O)C1 | -3 | 2 | 3 | 2 | 40 | 3 | nt | nt | nt | nt | nt
COc1cc(/C=N/N(C)C)ccc1OC(=O)c1ccco1 | -6 | -6 | 1 | 0 | 7 | -7 | nt | nt | nt | nt | nt
Cc1cccc(NC(=O)C2CCCN(S(=O)(=O)c3ccc4[nH]c(=O)ccc4c3)C2)c1 (stereo not drawn) | 7 | 0 | -1 | 1 | -5 | 8 | nt | nt | nt | nt | nt
CCCCCCCCN1C(=O)[C@H](CC(=O)N2CCCC2)C[C@@]2(C(=O)OC)CC(C)(C)CC=C12 | nt | nt | nt | 1 | 21 | nt | nt | nt | nt | nt | nt
CC(C)n1cnc2cc(NCc3ccccn3)ccc21 | -5 | 1 | 4 | -12 | -16 | -1 | nt | nt | nt | nt | nt

Source: PubChem (several laboratories)
